Data published in ChEMBL document CHEMBL1152452, “Modifications incorporated in CpG motifs of oligodeoxynucleotides lead to antagonist activity of toll-like receptors 7 and 9” (2009).
Activity calls are given as the source filed them. No cut-off for these calls is given here.

What was measured:
[1] = test system: Mus musculus; experiment: Immunostimulatory activity in C57BL/6 mouse assessed as inhibition of 5'-CTATCTGACGTTCTCTGT-3'-induced IP10 production in serum at 5 mg/kg, sc administered 24 hrs prior to 5'-CTATCTGACGTTCTCTGT-3' challenge measured after 2 hrs by Luminex multiplex assay; type: functional; details: C57BL/6, sc, route subcutaneous
[2] = test system: Mus musculus; experiment: Immunostimulatory activity in C57BL/6 mouse assessed as inhibition of 5'-CTATCTGACGTTCTCTGT-3'-induced MCP1 production in serum at 5 mg/kg, sc administered 24 hrs prior to 5'-CTATCTGACGTTCTCTGT-3' challenge measured after 2 hrs by Luminex multiplex assay; type: functional; details: C57BL/6, sc, route subcutaneous
[3] = test system: Mus musculus; experiment: Immunostimulatory activity in C57BL/6 mouse assessed as inhibition of LPS-induced IL10 production in serum at 10 mg/kg, sc administered 24 hrs prior to LPS challenge measured after 2 hrs by Luminex multiplex assay
[4] = test system: Mus musculus; experiment: Immunostimulatory activity in C57BL/6 mouse assessed as inhibition of 5'-CTATCTGACGTTCTCTGT-3'-induced IL10 production in serum at 5 mg/kg, sc administered 24 hrs prior to 5'-CTATCTGACGTTCTCTGT-3' challenge measured after 2 hrs by Luminex multiplex assay; type: functional; details: C57BL/6, sc, route subcutaneous
[5] = test system: Mus musculus; experiment: Immunostimulatory activity in C57BL/6 mouse assessed as inhibition of 5'-CTATCTGACGTTCTCTGT-3'-induced KC production in serum at 5 mg/kg, sc administered 24 hrs prior to 5'-CTATCTGACGTTCTCTGT-3' challenge measured after 2 hrs by Luminex multiplex assay; type: functional; details: C57BL/6, sc, route subcutaneous
[6] = test system: Mus musculus; experiment: Immunostimulatory activity in C57BL/6 mouse assessed as inhibition of 0.5 mg/kg 5'-CTATCTGACGTTCTCTGT-3'-induced IL12 production in serum at 10 mg/kg, sc administered 24 hrs prior to 5'-CTATCTGACGTTCTCTGT-3' challenge measured after 2 hrs by sandwich ELISA; type: functional
Method in brief: (§1)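 C57BL/6 mice received 10 mg/kg ODN sc in the right flank. After 24 h, the CpG TLR9 agonist ODN was given sc in the left flank at 0.25, 0.5 or 1 mg/kg. Serum IL-12 was measured by ELISA 2 h after challenge. Naive mice served as reference. Representative of two experiments.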

[7] = test system: Mus musculus; experiment: Immunostimulatory activity in C57BL/6 mouse assessed as inhibition of LPS-induced MIG production in serum at 10 mg/kg, sc administered 24 hrs prior to LPS challenge measured after 2 hrs by Luminex multiplex assay
[8] = test system: Mus musculus; experiment: Immunostimulatory activity in C57BL/6 mouse assessed as inhibition of 5'-CTATCTGACGTTCTCTGT-3'-induced TNFalpha production in serum at 5 mg/kg, sc administered 24 hrs prior to 5'-CTATCTGACGTTCTCTGT-3' challenge measured after 2 hrs by Luminex multiplex assay; type: functional; details: C57BL/6, sc, route subcutaneous
[9] = test system: Mus musculus; experiment: Immunostimulatory activity in C57BL/6 mouse assessed as inhibition of 5'-CTATCTGACGTTCTCTGT-3'-induced IL12 production in serum at 5 mg/kg, sc administered 24 hrs prior to 5'-CTATCTGACGTTCTCTGT-3' challenge measured after 2 hrs by sandwich ELISA; type: functional; details: C57BL/6, sc, route subcutaneous
Method in brief: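 C57BL/6 mice were pretreated sc in the right flank with 2, 5 or 10 mg/kg ODN. After 24 h, the TLR9 agonist ODN was given at 0.5 mg/kg sc in the left flank. Serum IL-12 was measured by ELISA 2 h later. Representative of two experiments.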

[10] = test system: Mus musculus; experiment: Immunostimulatory activity in C57BL/6 mouse assessed as inhibition of 5'-CTATCTGACGTTCTCTGT-3'-induced MIG production in serum at 5 mg/kg, sc administered 24 hrs prior to 5'-CTATCTGACGTTCTCTGT-3' challenge measured after 2 hrs by Luminex multiplex assay; type: functional; details: C57BL/6, sc, route subcutaneous
[11] = test system: Mus musculus; experiment: Immunostimulatory activity in C57BL/6 mouse assessed as inhibition of TLR3 agonist-induced MCP1 production in serum at 10 mg/kg, sc administered 24 hrs prior to TLR3 agonist challenge measured after 2 hrs by Luminex multiplex assay
[12] = test system: Mus musculus; experiment: Immunostimulatory activity in C57BL/6 mouse assessed as inhibition of TLR3 agonist-induced MIG production in serum at 10 mg/kg, sc administered 24 hrs prior to TLR3 agonist challenge measured after 2 hrs by Luminex multiplex assay
[13] = test system: Mus musculus; experiment: Immunostimulatory activity in C57BL/6 mouse assessed as inhibition of TLR3 agonist-induced TNFalpha production in serum at 10 mg/kg, sc administered 24 hrs prior to TLR3 agonist challenge measured after 2 hrs by Luminex multiplex assay
[14] = test system: Mus musculus; experiment: Immunostimulatory activity in C57BL/6 mouse assessed as inhibition of TLR3 agonist-induced KC production in serum at 10 mg/kg, sc administered 24 hrs prior to TLR3 agonist challenge measured after 2 hrs by Luminex multiplex assay
[15] = test system: Mus musculus; experiment: Immunostimulatory activity in C57BL/6 mouse assessed as inhibition of TLR7 agonist-induced IP10 production in serum at 5 mg/kg, sc administered 24 hrs prior to TLR7 agonist challenge measured after 2 hrs by Luminex multiplex assay; type: functional; details: C57BL/6, sc, route subcutaneous
[16] = test system: Mus musculus; experiment: Immunostimulatory activity in C57BL/6 mouse assessed as inhibition of 5'-CTATCTGACGTTCTCTGT-3'-induced IL12 production in serum at 10 mg/kg, sc administered 72 hrs prior to 5'-CTATCTGACGTTCTCTGT-3' challenge measured after 2 hrs by sandwich ELISA; type: functional; details: C57BL/6, sc, route subcutaneous
Method in brief: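 C57BL/6 mice received 10 mg/kg ODN sc in the right flank. The TLR9 agonist ODN was then given at 0.5 mg/kg sc in the left flank 24, 48 or 72 h later. Serum IL-12 was measured by ELISA 2 h after challenge. Naive serum served as reference. Representative of three experiments.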

[17] = test system: Mus musculus; experiment: Immunostimulatory activity in C57BL/6 mouse assessed as inhibition of 5'-CTATCTGACGTTCTCTGT-3'-induced IL6 production in serum at 5 mg/kg, sc administered 24 hrs prior to 5'-CTATCTGACGTTCTCTGT-3' challenge measured after 2 hrs by Luminex multiplex assay; type: functional; details: C57BL/6, sc, route subcutaneous
[18] = test system: Mus musculus; experiment: Immunostimulatory activity in C57BL/6 mouse assessed as inhibition of TLR3 agonist-induced IP10 production in serum at 10 mg/kg, sc administered 24 hrs prior to TLR3 agonist challenge measured after 2 hrs by Luminex multiplex assay
[19] = test system: Mus musculus; experiment: Immunostimulatory activity in C57BL/6 mouse assessed as inhibition of 0.25 mg/kg 5'-CTATCTGACGTTCTCTGT-3'-induced IL12 production in serum at 10 mg/kg, sc administered 24 hrs prior to 5'-CTATCTGACGTTCTCTGT-3' challenge measured after 2 hrs by sandwich ELISA; type: functional; method in brief: as §1

COC1[C@H](n2cnc3c(=O)[nH]c(N)nc32)O[C@H](COP(=O)(S)O[C@H]2C[C@H](n3cc(C)c(N)nc3=O)O[C@@H]2COP(=O)(S)O[C@H]2C[C@H](n3cnc4c(N)ncnc43)O[C@@H]2COP(=O)(S)O[C@H]2C[C@H](n3cnc4c(=O)[nH]c(N)nc43)O[C@@H]2COP(=O)(S)O[C@H]2C[C@H](n3cc(C)c(=O)[nH]c3=O)O[C@@H]2COP(=O)(S)O[C@H]2C[C@H](n3ccc(N)nc3=O)O[C@@H]2COP(=O)(S)O[C@H]2C[C@H](n3cc(C)c(=O)[nH]c3=O)O[C@@H]2COP(=O)(S)O[C@H]2C[C@H](n3cnc4c(N)ncnc43)O[C@@H]2COP(=O)(S)O[C@H]2C[C@H](n3cc(C)c(=O)[nH]c3=O)O[C@@H]2COP(=O)(S)O[C@H]2C[C@H](n3ccc(N)nc3=O)O[C@@H]2CO)[C@H]1OP(=O)(S)OC[C@H]1O[C@@H](n2cc(C)c(=O)[nH]c2=O)C[C@@H]1OP(=O)(S)OC[C@H]1O[C@@H](n2cc(C)c(=O)[nH]c2=O)C[C@@H]1OP(=O)(S)OC[C@H]1O[C@@H](n2ccc(N)nc2=O)C[C@@H]1OP(=O)(S)OC[C@H]1O[C@@H](n2cc(C)c(=O)[nH]c2=O)C[C@@H]1OP(=O)(S)OC[C@H]1O[C@@H](n2ccc(N)nc2=O)C[C@@H]1OP(=O)(S)OC[C@H]1O[C@@H](n2cc(C)c(=O)[nH]c2=O)C[C@@H]1OP(=O)(S)OC[C@H]1O[C@@H](n2cnc3c(=O)[nH]c(N)nc32)C[C@@H]1OP(=O)(S)OC[C@H]1O[C@@H](n2cc(C)c(=O)[nH]c2=O)C[C@@H]1O (some centres undefined)
inhibition in vivo at 5 mg/kg [1]: 50% | inhibition in vivo at 5 mg/kg [2]: 50% | Activity [3]: inactive | inhibition in vivo at 5 mg/kg [4]: 50% | inhibition in vivo at 5 mg/kg [5]: 50% | inhibition (INH) [6]: 66% | Activity [7]: inactive | inhibition in vivo at 5 mg/kg [8]: 50% | inhibition in vivo at 5 mg/kg [9]: 66% | inhibition in vivo at 5 mg/kg [10]: 50% | Activity [11]: inactive | Activity [12]: inactive | Activity [13]: inactive | Activity [14]: inactive | inhibition in vivo at 5 mg/kg [15]: 50% | inhibition in vivo at 10 mg/kg [16]: 35% | inhibition in vivo at 5 mg/kg [17]: 50% | Activity [18]: inactive | inhibition (INH) [19]: 85%
